Reference: ChEMBL document CHEMBL1134616, “Novel 7-oxyiminomethyl derivatives of camptothecin with potent in vitro and in vivo antitumor activity” (J Med Chem, 2001)

Assays:
[1] = Cytotoxicity against human non-small-cell lung carcinoma cell line H460 (NSCLC-H460); format: functional, cell-based
Outline: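 Logarithmically growing cells were seeded in duplicate, exposed to drug for 1 h starting 24 h after seeding, and counted by Coulter counter 72 h after exposure. Drug was dissolved in DMSO before dilution. The IC50 is the concentration giving a 50% decrease in growth relative to untreated control.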

[2] = Percentage of body weight loss CD1 mice with human Non-Small-Cell tumor xenograft at a oral dose of 9 mg/kg; format: functional; settings: dose 15 mg/kg, in the assay text read “oral dose of 15 mg/kg” for “oral dose of 9 mg/kg”
Outline: (§1)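 Nude athymic CD1 mice, 8–10 weeks old, bearing s.c. human lung tumor xenografts in both flanks. Given oral drug in 10 mL/kg on a q4dx4 schedule, beginning when tumors were visible but not measurable. Read-out is percent body weight loss after drug treatment.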

Homo sapiens = assay: Percentage inhibition of tumor volume in treated versus control mice against human Non-Small-Cell tumor xenograft at a oral dose of 5 mg/kg; format: functional
Outline: (§2)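 Nude athymic CD1 mice, 8–10 weeks old, with human lung tumor fragments implanted s.c. in both flanks. Oral dosing in 10 mL/kg, q4dx4, started when tumors were visible but not measurable. Tumor volume = d²×D/2 from caliper diameters. Percent inhibition of treated versus control volume taken 7–10 days after the last dose. Volumes compared by Student's t test, P<0.05.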

[3] = No. of dead mice/ total No. of mice bearing lung carcinoma LX-1 at a oral dose of 15 mg/kg; format: ADME, organism-based; parameters: dose 15 mg/kg, route oral; settings: mouse, in vivo
Outline: (§3)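 Human lung tumor s.c. xenografts (fragments, both flanks) in nude athymic CD1 mice aged 8–10 weeks. Oral q4dx4 dosing at 10 mL/kg, begun when tumors were visible but not measurable. Toxicity is recorded as the number of dead mice over the total number of treated mice.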

[4] = Complete response in mice bearing lung carcinoma LX-1 at a oral dose of 15 mg/kg; format: functional, Mus musculus
Outline: (§4)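 Nude athymic CD1 mice, 8–10 weeks old, carrying serially passaged human lung tumor fragments implanted s.c. in both flanks. Oral dosing in 10 mL/kg on a q4dx4 schedule, begun once tumors were visible but not yet measurable. Complete response means no detectable tumor for at least 10 days after the end of treatment.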

[5] = Percentage inhibition of tumor volume in treated versus control mice bearing lung carcinoma LX-1 at a oral dose of 15 mg/kg; format: functional; settings: Mus musculus; outline: as §2
[6] = Log 10 cell kill induced in mice bearing lung carcinoma LX-1 at a oral dose of 15 mg/kg; format: functional, Mus musculus
Outline: (§5)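 Nude athymic CD1 mice, 8–10 weeks, carrying s.c. human lung tumor fragments in both flanks. Given per os on a q4dx4 schedule at 10 mL/kg, starting when tumors were visible but not measurable. Volume = d²×D/2. Log10 cell kill = T−C/3.32 × tumor doubling time, where T and C are the days for treated and control tumors to reach a mean volume of 1000 mm³.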

NCI-H460 [7] = assay: Percentage of body weight loss in CD1 mice with human Non-Small-Cell tumor xenograft at a oral dose of 5 mg/kg; format: functional; outline: as §1
NCI-H460 [8] = assay: Complete response in CD1 mice with human Non-Small-Cell tumor at a oral dose of 5 mg/kg after treatment with compound; format: functional; outline: as §4
NCI-H460 [9] = assay: Complete response in CD1 mice with human Non-Small-Cell tumor xenograft at a oral dose of 9 mg/kg; format: functional; outline: as §4
NCI-H460 [10] = assay: Percentage inhibition of tumor volume in treated versus control mice against human Non-Small-Cell tumor xenograft at a oral dose of 9 mg/kg; format: functional; settings: Mus musculus; outline: as §2
NCI-H460 [11] = assay: Complete response in CD1 mice with human Non-Small-Cell tumor at a oral dose of 9 mg/kg after treatment with compound; format: functional
Outline: (§6)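 Nude athymic CD1 mice, 8–10 weeks old, bearing s.c. human lung tumor xenografts (tumor fragments implanted in both flanks). Oral dosing on a q4dx4 schedule at 10 mL/kg, starting when tumors were visible but not measurable. A complete response was scored as no evidence of tumor for at least 10 days after the end of treatment.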

NCI-H460 [12] = assay: Log 10 cell kill induced in mice with human Non-Small-Cell tumor xenograft at a oral dose of 5 mg/kg; format: functional; outline: as §5
[13] = (§7) No. of dead mice/ total No. of mice with human Non-Small-Cell tumor xenograft at a oral dose of 9 mg/kg; format: ADME, organism-based; parameters: dose 9 mg/kg, route oral; settings: in vivo; outline: as §3
NCI-H460 [14] = assay: as §7; format: ADME, organism-based; parameters: dose 9 mg/kg, route oral; settings: in vivo; outline: as §3
NCI-H460 [15] = assay: No. of dead mice/ total no of mice with human Non-Small-Cell tumor xenograft at a oral dose of 5 mg/kg; format: ADME, organism-based; parameters: dose 5 mg/kg, route oral; settings: in vivo; outline: as §3
NCI-H460 [16] = assay: Percentage of body weight loss of CD1 mice after treatment with compound; format: functional, Homo sapiens; outline: as §1
NCI-H460 [17] = assay: Complete response CD1 mice with human Non-Small-Cell tumor xenograft at a oral dose of 15 mg/kg; format: functional; outline: as §4
NCI-H460 [18] = assay: Percentage inhibition of tumor volume in treated versus control mice against human Non-Small-Cell tumor xenograft at a oral dose of 15 mg/kg; format: functional; settings: Mus musculus; outline: as §2
NCI-H460 [19] = assay: Complete response in CD1 mice with human Non-Small-Cell tumor at a oral dose of 15 mg/kg after treatment with compound; format: functional; outline: as §6
[20] = Percentage of body weight loss in mice bearing lung carcinoma LX-1 at a oral dose of 15 mg/kg; format: functional, Mus musculus; outline: as §1

SMILES | IC50 [1] | other results
CC[C@@]1(O)C(=O)OCc2c1cc1n(c2=O)Cc2c-1nc1ccccc1c2/C=N/OCC(=O)O | 2330 nM | 
CC[C@@]1(O)C(=O)OCc2c1cc1n(c2=O)Cc2c-1nc1ccc(OC)cc1c2/C=N/OC(C)(C)C | 70 nM | 
CC[C@@]1(O)C(=O)OCc2c1cc1n(c2=O)Cc2c-1nc1ccccc1c2/C=N/OC(=O)c1ccccc1 | 1770 nM | 
CC[C@@]1(O)C(=O)OCc2c1cc1n(c2=O)Cc2c-1nc1ccccc1c2/C=N/OCC(=O)NCCCNS(=O)(=O)c1ccccc1[N+](=O)[O-] | 3000 nM | 
CC[C@@]1(O)C(=O)OCc2c1cc1n(c2=O)Cc2c-1nc1ccccc1c2/C=N/OC | 40 nM | 
CC[C@@]1(O)C(=O)OCc2c1cc1n(c2=O)Cc2c-1nc1ccccc1c2/C=N/OC(C)(C)C(=O)OC(C)(C)C | 140 nM | 
CC[C@@]1(O)C(=O)OCc2c1cc1n(c2=O)Cc2c-1nc1ccccc1c2/C=N/OCc1ccccc1 | 30 nM | 
CC[C@@]1(O)C(=O)OCc2c1cc1n(c2=O)Cc2c-1nc1ccccc1c2/C=N/OCc1ccc(N)cc1 | 25 nM | 
CC[C@@]1(O)C(=O)OCc2c1cc1n(c2=O)Cc2c-1nc1ccccc1c2/C=N/OCc1ncc[nH]1 | 210 nM | 
CC[C@@]1(O)C(=O)OCc2c1cc1n(c2=O)Cc2c-1nc1ccccc1c2/C(=N/O)c1ccccc1 | 5130 nM | 
CC[C@@]1(O)C(=O)OCc2c1cc1n(c2=O)Cc2c-1nc1ccc(O)cc1c2/C=N/OC(C)(C)C | 130 nM | 
C=CCO/N=C/c1c2c(nc3ccccc13)-c1cc3c(c(=O)n1C2)COC(=O)[C@]3(O)CC | 60 nM | 
CC[C@@]1(O)C(=O)OCc2c1cc1n(c2=O)Cc2c-1nc1ccccc1c2/C=N/OCc1c2ccccc2cc2ccccc12 | 190 nM | 
CC[C@@]1(O)C(=O)OCc2c1cc1n(c2=O)Cc2c-1nc1ccccc1c2/C=N/OCCN(C)C | 300 nM | 
CC[C@@]1(O)C(=O)OCc2c1cc1n(c2=O)Cc2c-1nc1ccccc1c2/C=N/Oc1ccccc1 | 160 nM | 
CC[C@@]1(O)C(=O)OCc2c1cc1n(c2=O)Cc2c-1nc1ccccc1c2/C=N/OCc1ccc(-c2ccccc2)cc1 | 280 nM | 
CC[C@@]1(O)C(=O)OCc2c1cc1n(c2=O)Cc2c-1nc1ccccc1c2/C=N/OC(C)(C)CO | 340 nM | 
CC[C@@]1(O)C(=O)OCc2c1cc1n(c2=O)Cc2c-1nc1ccc(O)cc1c2/C=N/OC | 200 nM | 
CC[C@@]1(O)C(=O)OCc2c1cc1n(c2=O)Cc2c-1nc1ccccc1c2/C=N/OCC(=O)NCCCNC(=O)OC(C)(C)C | 1700 nM | 
CC[C@@]1(O)C(=O)OCc2c1cc1n(c2=O)Cc2c-1nc1ccccc1c2/C=N/OC[C@H]1O[C@@H]2OC(C)(C)O[C@@H]2[C@H]2OC(C)(C)O[C@H]21 | 360 nM | 

SMILES | IC50 [1] | other results
CC[C@@]1(O)C(=O)OCc2c1cc1n(c2=O)Cc2c-1nc1ccccc1c2/C=N/OCC(=O)NCCCN | 5200 nM | 
CC[C@@]1(O)C(=O)OCc2c1cc1n(c2=O)Cc2c-1nc1ccccc1c2/C(C)=N/OCc1ccccc1 | 130 nM | 
CC[C@@]1(O)C(=O)OCc2c1cc1n(c2=O)Cc2c-1nc1ccccc1c2/C=N/OCc1c(F)c(F)c(F)c(F)c1F | 28 nM | 
CC[C@@]1(O)C(=O)OCc2c1cc1n(c2=O)Cc2c-1nc1ccccc1c2/C=N/OCc1ccc(C)cc1 | 20 nM | 
CC[C@@]1(O)C(=O)OCc2c1cc1n(c2=O)Cc2c-1nc1ccccc1c2/C=N/OCCC1CCCN(C)C1 (some centres undefined) | 100 nM | 
CC[C@@]1(O)C(=O)OCc2c1cc1n(c2=O)Cc2c-1nc1ccccc1c2/C=N/OCC1CO1 (some centres undefined) | 20 nM | 
CC[C@@]1(O)C(=O)OCc2c1cc1n(c2=O)Cc2c-1nc1ccccc1c2/C=N/OC(C)(C)C(=O)O | 48000 nM | 
CC[C@@]1(O)C(=O)OCc2c1cc1n(c2=O)Cc2c-1nc1ccccc1c2/C=N/OCCN1CCOCC1 | 80 nM | 
CC[C@@]1(O)C(=O)OCc2c1cc1n(c2=O)Cc2c(/C=N/OC(C)(C)C)c3ccccc3[n+]([O-])c2-1 | 70 nM | 
CC[C@@]1(O)C(=O)OCc2c1cc1n(c2=O)Cc2c-1nc1ccccc1c2/C=N/O | 32 nM | 
CC[C@@]1(O)C(=O)OCc2c1cc1n(c2=O)Cc2c-1nc1ccccc1c2/C=N/OCc1ccncc1 | 30 nM | 
CC[C@@]1(O)C(=O)OCc2c1cc1n(c2=O)Cc2c-1nc1ccccc1c2/C=N/OC(c1ccccc1)(c1ccccc1)c1ccccc1 | 1450 nM | 
CC[C@@]1(O)C(=O)OCc2c1cc1n(c2=O)Cc2c(/C=N/OC)c3ccccc3[n+]([O-])c2-1 | 2400 nM | 
CC[C@@]1(O)C(=O)OCc2c1cc1n(c2=O)Cc2c-1nc1ccccc1c2/C=N/OCCN | 490 nM | 
CC[C@@]1(O)C(=O)OCc2c1cc1n(c2=O)Cc2c-1nc1ccccc1c2/C=N/OCc1ccc([N+](=O)[O-])cc1 | 17 nM | 
CC[C@@]1(O)C(=O)OCc2c1cc1n(c2=O)Cc2c-1nc1ccccc1c2/C=N/OCC1O[C@H](O)C(O)[C@H](O)[C@H]1O (some centres undefined) | 32000 nM | 
CCc1c2c(nc3ccc(O)cc13)-c1cc3c(c(=O)n1C2)COC(=O)[C@]3(O)CC [7-ETHYL-10-HYDROXYCAMPTOTHECIN] | 80 nM | 
CC[C@@]1(O)C(=O)OCc2c1cc1n(c2=O)Cc2cc3ccccc3nc2-1 [CAMPTOTHECIN] | 330 nM | 
CC[C@@]1(O)C(=O)OCc2c1cc1n(c2=O)Cc2cc3c(CN(C)C)c(O)ccc3nc2-1 [TOPOTECAN] | 1380 nM | BWL [2]: 8%; inhibition in vivo at 5 mg/kg (Homo sapiens): 80%; Toxicity [3]: 0; CR [4]: 4; inhibition in vivo at 15 mg/kg [5]: 99%; LCK [6]: 3.7; BWL (NCI-H460 [7]): 0%; CR (NCI-H460 [8]): 0; CR (NCI-H460 [9]): 0; inhibition in vivo at 9 mg/kg (NCI-H460 [10]): 91%; LCK (NCI-H460 [11]): 1.7; LCK (NCI-H460 [12]): 1.3; Toxicity [13]: 0; Toxicity (NCI-H460 [14]): 0; Toxicity (NCI-H460 [15]): 0; BWL (NCI-H460 [16]): 0%; CR (NCI-H460 [17]): 0; inhibition in vivo at 15 mg/kg (NCI-H460 [18]): 98%; LCK (NCI-H460 [19]): 2.1; BWL [20]: 6%
